From ChEMBL document CHEMBL3616366, “Design, synthesis and biological activity of new amides derived from 3-methyl-3-phenyl-2,5-dioxo-pyrrolidin-1-yl-acetic acid” (Eur J Med Chem, 2015)
The source made the active and inactive calls.

How the values were obtained:
Mus musculus [1] = test: Antinociceptive activity in albino CD-1 mouse assessed as reduction in licking and biting time during phase 2 at 114.68 mg/kg, ip administered 30 mins prior to formalin challenge measured between 15.0 to 20.0 mins relative to control; type: functional; set-up: scale not given: the % may be the effect or the level left
Mus musculus [2] = test: Anticonvulsant activity in albino CD-1 mouse assessed as protection against subcutaneous pentylenetetrazole-induced seizure at 30 to 300 mg/kg, ip measured after 2.0 hrs; type: functional
How it was run: (§1)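 Male CD-1 mice given compound i.p. (0.5% methylcellulose suspension) at 30, 100, 300 mg/kg, four per group; pentylenetetrazole 85 mg/kg s.c. at 0.5 or 2 h. Absence of clonic convulsions (≥5 s) over 30 min observation counts as protection. Minimum active dose reported.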

Mus musculus [3] = test: Neurotoxicity in albino CD-1 mouse assessed as motor performance by measuring time spent in chimney at 114.68 mg/kg, ip administered 30 mins prior to chimney test (reference value: 6.29 +/- 2.48 sec); type: toxicity, organism-based; conditions: in vivo
[4] = Protective index, ratio of TD50 for neurotoxicity in ip dosed albino CD-1 mouse to ED50 for anticonvulsant activity in ip dosed subcutaneous pentylenetetrazole-induced seizure albino CD-1 mouse model; type: toxicity, organism-based; conditions: in vivo, read-out: Ratio TD50/ED50
How it was run: (§2)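 Protective index computed as TD50 (rotarod) divided by ED50 (MES or scPTZ), both from probit analysis on groups of six i.p.-dosed mice.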

[5] = Neurotoxicity in ip dosed albino CD-1 mouse assessed as motor impairment by rotarod test; type: toxicity, organism-based; conditions: in vivo
How it was run: (§3)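 Quantitative work at time of peak effect previously estimated in screening; groups of six mice given various i.p. doses until ≥3 points within 10–90% seizure protection (MES or scPTZ) or minimal motor impairment on rotarod (10 rpm, failure to hold ≥1 min).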

Mus musculus [6] = test: Anticonvulsant activity in albino CD-1 mouse assessed as protection against maximal electroshock-induced seizure at 30 to 300 mg/kg, ip measured after 0.5 hrs; type: functional; conditions: for minimal effective dose: CD-1, ip, read-out: MED
How it was run: (§4)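 Male CD-1 mice (16–26 g), compound suspended in 0.5% methylcellulose/water, i.p. at 30, 100, 300 mg/kg; four mice per group, each used once. Electroconvulsion by electrical stimulus 0.2 s at 50 Hz; protection scored at 0.5 and 2 h. Value is minimum dose showing activity.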

Rattus norvegicus = organism: Rattus norvegicus; test: Displacement of [3H]BTX from voltage-sensitive sodium channel site2 in rat cerebral cortex at 100 uM measured after 60.0 mins by scintillation counting; type: tissue-based
Mus musculus [7] = test: Anticonvulsant activity in ip dosed albino CD-1 mouse assessed as protection against subcutaneous pentylenetetrazole-induced seizure measured as time to peak effect; type: functional; how it was run: as §3
Mus musculus [8] = test: Neurotoxicity in albino CD-1 mouse assessed as motor impairment at 30 to 300 mg/kg mg/kg, ip measured after 0.5 hrs by rotarod test; type: toxicity, organism-based; conditions: in vivo
How it was run: (§5)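 Rotarod in male CD-1 mice at 0.5 and 2 h after i.p. 30, 100 or 300 mg/kg (methylcellulose suspension); motor impairment = inability to keep balance on rod turning at 10 rpm for at least 1 min. Minimum neurotoxic dose reported.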

Mus musculus [9] = test: Antinociceptive activity in albino CD-1 mouse assessed as reduction in licking and biting time during phase 2 at 114.68 mg/kg, ip administered 30 mins prior to formalin challenge measured between 15.0 to 30.0 mins relative to control; type: functional; set-up: scale not given: the % may be the effect or the level left
Mus musculus [10] = test: Antinociceptive activity in albino CD-1 mouse assessed as reduction in licking and biting time during phase 2 at 114.68 mg/kg, ip administered 30 mins prior to formalin challenge measured between 25.0 to 30.0 mins relative to control; type: functional; set-up: scale not given: the % may be the effect or the level left
Mus musculus [11] = test: Anticonvulsant activity in ip dosed albino CD-1 mouse assessed as protection against maximal electroshock-induced seizure; type: functional; conditions: CD-1, ip; how it was run: as §3
Mus musculus [12] = test: Antinociceptive activity in albino CD-1 mouse assessed as reduction in licking and biting time during phase 1 at 114.68 mg/kg, ip administered 30 mins prior to formalin challenge relative to control; type: functional; set-up: scale not given: the % may be the effect or the level left
Mus musculus [13] = test: Anticonvulsant activity in ip dosed albino CD-1 mouse assessed as protection against subcutaneous pentylenetetrazole-induced seizure; type: functional; how it was run: as §3
[14] = Protective index, ratio of TD50 for neurotoxicity in ip dosed albino CD-1 mouse to ED50 for anticonvulsant activity in ip dosed maximal electoshock-induced seizure albino CD-1 mouse model; type: toxicity, organism-based; conditions: in vivo, read-out: Ratio TD50/ED50; how it was run: as §2
Mus musculus [15] = test: Anticonvulsant activity in albino CD-1 mouse assessed as protection against maximal electroshock-induced seizure at 30 to 300 mg/kg, ip measured after 2.0 hrs; type: functional; conditions: for minimal effective dose: CD-1, ip, read-out: MED; how it was run: as §4
Mus musculus [16] = test: Neurotoxicity in albino CD-1 mouse assessed as motor impairment at 30 to 300 mg/kg mg/kg, ip measured after 2 hrs by rotarod test; type: toxicity, organism-based; conditions: in vivo; how it was run: as §5
Mus musculus [17] = test: Anticonvulsant activity in ip dosed albino CD-1 mouse assessed as protection against maximal electroshock-induced seizure measured as time to peak effect; type: functional; how it was run: as §3
Mus musculus [18] = test: Anticonvulsant activity in albino CD-1 mouse assessed as protection against subcutaneous pentylenetetrazole-induced seizure at 30 to 300 mg/kg, ip measured after 0.5 hrs; type: functional; conditions: for minimal effective dose: CD-1, 0.5 h, read-out: MED; how it was run: as §1
Mus musculus [19] = test: Antinociceptive activity in albino CD-1 mouse assessed as reduction in licking and biting time during phase 2 at 104.11 mg/kg, ip administered 2.0 hrs prior to formalin challenge measured between 20.0 to 25.0 mins relative to control; type: functional; set-up: scale not given: the % may be the effect or the level left
Mus musculus [20] = test: Antinociceptive activity in albino CD-1 mouse assessed as reduction in licking and biting time during phase 1 at 104.11 mg/kg, ip administered 2.0 hrs prior to formalin challenge relative to control; type: functional; set-up: scale not given: the % may be the effect or the level left
Mus musculus [21] = test: Neurotoxicity in albino CD-1 mouse assessed as motor performance by measuring time spent in chimney at 104.11 mg/kg, ip administered 2.0 hrs prior to chimney test (reference value: 6.29 +/- 2.48 sec); type: toxicity, organism-based; conditions: in vivo
Mus musculus [22] = test: Antinociceptive activity in albino CD-1 mouse assessed as reduction in licking and biting time during phase 2 at 104.11 mg/kg, ip administered 2.0 hrs prior to formalin challenge measured between 15.0 to 20.0 mins relative to control; type: functional; set-up: scale not given: the % may be the effect or the level left
Mus musculus [23] = test: Antinociceptive activity in albino CD-1 mouse assessed as reduction in licking and biting time during phase 2 at 104.11 mg/kg, ip administered 2.0 hrs prior to formalin challenge measured between 15.0 to 30.0 mins relative to control; type: functional; set-up: scale not given: the % may be the effect or the level left
Mus musculus [24] = test: Anticonvulsant activity in ip dosed albino CD-1 mouse assessed as protection against 6 Hz current-induced seizure measured after 0.5 hrs; type: functional; conditions: CD-1, ip, read-out: MED
How it was run: (§6)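 6-Hz psychomotor test: corneal stimulation 32 mA, 0.2 ms monopolar rectangular pulses at 6 Hz for 3 s, mice restrained then released to observation cage. Protected if normal exploratory behaviour resumes within 10 s. Doses 30, 100, 300 mg/kg i.p.; read at 0.5 and 2 h; minimum active dose.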

Mus musculus [25] = test: Anticonvulsant activity in ip dosed albino CD-1 mouse assessed as protection against 6 Hz current-induced seizure measured after 2.0 hrs; type: functional; conditions: CD-1, ip, read-out: MED; how it was run: as §6
Mus musculus [26] = test: Neurotoxicity in albino CD-1 mouse assessed as mouse mortality at 300 mg/kg mg/kg, ip measured after 0.5 hrs; type: toxicity, organism-based; conditions: in vivo
How it was run: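 Male albino CD-1 mice (16–26 g), four per group, each used once. Compounds were suspended in 0.5% methylcellulose/water and injected i.p. at 30, 100 and 300 mg/kg. Acute motor impairment was scored by rotarod at 0.5 and 2 h: inability to stay on a rod turning at 10 rpm for at least 1 min.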

Vibrio harveyi [27] = test: Antimutagenic activity in Vibrio harveyi BB7XM assessed as inhibition of nitroquinoline-N-oxide-induced revertant colonies; type: functional
How it was run: (§7)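 Revertants induced by 4-nitroquinoline-N-oxide (final 40 ng/ml) with versus without test compound; TA100 at 37 °C, V. harveyi strains at 30 °C in BOSS medium. Three independent repetitions; inhibition % = 100 − (R1/R2 × 100); 25–40% moderate, ≥40% strong.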

Salmonella typhimurium [28] = test: Mutagenic activity in Salmonella typhimurium TA100 assessed as mutagenicity index at 40 ng/ml by Ames test; type: toxicity, organism-based; conditions: salmonella enterica subsp. enterica serovar typhimurium
How it was run: (§8)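 Ames TA100 liquid pre-incubation (minimal medium, 37 °C) and V. harveyi assay (BOSS medium, 30 °C); test at 40 ng/ml, triplicate. Mutagenic index = induced revertants / spontaneous revertants (DMSO control); M.I. ≥2 considered mutagenic.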

Vibrio harveyi [29] = test: Mutagenic activity in Vibrio harveyi BB7XM assessed as mutagenicity index at 40 ng/ml; type: organism-based; conditions: in vivo; how it was run: as §8
Vibrio harveyi [30] = test: Antimutagenic activity in Vibrio harveyi BB7 assessed as inhibition of nitroquinoline-N-oxide-induced revertant colonies; type: functional; how it was run: as §7
Salmonella typhimurium [31] = test: Antimutagenic activity in Salmonella typhimurium TA100 assessed as inhibition of nitroquinoline-N-oxide-induced revertant colonies by Ames test; type: functional, Salmonella enterica subsp. enterica serovar Typhimurium; how it was run: as §7
Vibrio harveyi [32] = test: Mutagenic activity in Vibrio harveyi BB7 assessed as mutagenicity index at 40 ng/ml; type: organism-based; conditions: in vivo; how it was run: as §8

Structure (SMILES) | selectivity ratio [4] | TD50 [5] [mg/kg] | minimal effective dose (Mus musculus [6]) [mg/kg] | Time (Mus musculus [7]) [h] | MTC (Mus musculus [8]) | ED50 (Mus musculus [11]) [mg/kg] | ED50 (Mus musculus [13]) [mg/kg] | selectivity ratio [14] | MED (Mus musculus [15]) | MTC (Mus musculus [16]) | Time (Mus musculus [17]) [h] | minimal effective dose (Mus musculus [18]) [mg/kg] | MED (Mus musculus [2]) | minimal effective dose (Mus musculus [15]) [mg/kg] | MED (Mus musculus [18]) | MED (Mus musculus [6]) | inhibition (INH) (Vibrio harveyi [27]) [%] | Activity_index (Salmonella typhimurium [28]) | Activity_index (Vibrio harveyi [29]) | inhibition (INH) (Vibrio harveyi [30]) [%] | other results
CC1(c2ccccc2)CC(=O)N(CC(=O)N2CCN(c3ccccc3F)CC2)C1=O (stereo not drawn) | 3.11 | 302 | 100 | 0.5 | 300 mg/kg | 115 | 97.1 | 2.64 | inactive | 300 mg/kg | 0.5 | 100 | – | – | – | – | – | – | – | – | Activity (Mus musculus [1]): 98%; minimal effective dose (Mus musculus [2]; CD-1, 2 h, read-out: MED): 300 mg/kg; Time (Mus musculus [3]): 6.5 s; inhibition (Rattus norvegicus): 56.1%; Activity (Mus musculus [9]): 87.1%; Activity (Mus musculus [10]): 81%; Activity (Mus musculus [12]): 73.3%
CC1(c2ccccc2)CC(=O)N(CC(=O)N2CCN(c3ccc(F)cc3)CC2)C1=O (stereo not drawn) | – | 248 | 100 | 2 | 300 mg/kg | 104 | – | 2.37 | – | 300 mg/kg | 2 | – | inactive | 100 | inactive | – | – | – | – | – | Activity (Mus musculus [19]): 95%; Activity (Mus musculus [20]): 60%; Time (Mus musculus [21]): 6.14 s; Activity (Mus musculus [22]): 95%; Activity (Mus musculus [23]): 82.3%; minimal effective dose (Mus musculus [24]): 300 mg/kg; minimal effective dose (Mus musculus [25]): 300 mg/kg
CC1(c2ccccc2)CC(=O)N(CC(=O)N2CCN(C3CCCCC3)CC2)C1=O (stereo not drawn) | – | – | – | – | 300 mg/kg | – | – | – | inactive | Non-toxic | – | – | inactive | – | inactive | inactive | – | – | – | – | Activity (Mus musculus [26]): Toxic
CC1(c2ccccc2)CC(=O)N(CC(=O)N2CCN(c3ccc(Cl)c(Cl)c3)CC2)C1=O (stereo not drawn) | – | – | – | – | Non-toxic | – | – | – | – | Non-toxic | – | – | inactive | 300 | inactive | inactive | 63 | 0.3 | 0.7 | 47 | inhibition (INH) (Salmonella typhimurium [31]): 36%; Activity_index (Vibrio harveyi [32]): 1.2
CC1(c2ccccc2)CC(=O)N(CC(=O)N2CCC(Cc3ccccc3)CC2)C1=O (stereo not drawn) | > 8.33 | > 500 | – | 0.5 | Non-toxic | – | 60 | – | – | Non-toxic | 0.5 | 100 | inactive | 300 | – | inactive | 26 | 0.5 | 1.6 | 22 | inhibition (INH) (Salmonella typhimurium [31]): 5%; Activity_index (Vibrio harveyi [32]): 1.5
